In ChEMBL document CHEMBL4152188, “Design, synthesis and biological evaluation of C(4) substituted monobactams as antibacterial agents against multidrug-resistant Gram-negative bacteria” (Eur J Med Chem, 2018):
In brackets after ≈: the same amount, converted by molar mass.

Experiments:
[1] = Elimination half life in mouse liver microsomes at 0.1 uM pre-incubated with compound followed by NADPH addition and measured after 60 mins by LC-MS/MS analysis; assay type: ADME, microsome; conditions: read-out: beta t1/2
Klebsiella pneumoniae [2] = experiment: Antibacterial activity against KPC-2 producing Klebsiella pneumoniae isolate 212229 after 18 hrs in presence of BPL by CLSI broth microdilution method; assay type: functional; conditions: isolate 212229, 18 h
Method in brief: (§1)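 CLSI broth microdilution against clinical isolates (ESBL E. coli, KPC-2 MDR K. pneumoniae, IMP-4 MDR P. aeruginosa; five per species). Iron limitation: Mueller-Hinton broth supplemented with 16 mg/liter 2,2'-bipyridyl to complex iron and induce iron uptake systems. Read-out: MIC.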

Pseudomonas aeruginosa [3] = experiment: Antibacterial activity against IMP-4 producing Pseudomonas aeruginosa isolate 212886 after 18 hrs in presence of BPL by CLSI broth microdilution method; assay type: functional; conditions: isolate 212886, 18 h; method in brief: as §1
Klebsiella pneumoniae [4] = experiment: Antibacterial activity against KPC-2 producing Klebsiella pneumoniae isolate 212423 after 18 hrs by CLSI broth microdilution method; assay type: functional; conditions: isolate 212423, 18 h
Pseudomonas aeruginosa [5] = experiment: Antibacterial activity against IMP-4 producing Pseudomonas aeruginosa isolate 209471 after 18 hrs by CLSI broth microdilution method; assay type: functional; conditions: isolate 209471, 18 h
Escherichia coli [6] = experiment: Antibacterial activity against extended-spectrum beta-lactamase producing Escherichia coli isolate 212648 after 18 hrs in presence of BPL by CLSI broth microdilution method; assay type: functional; conditions: isolate 212648, 18 h; method in brief: as §1
Escherichia coli [7] = experiment: Selectivity index, ratio of MIC for against extended-spectrum beta-lactamase producing Escherichia coli isolate 208687 to MIC for extended-spectrum beta-lactamase producing Escherichia coli isolate 208687 in presence of BPL; assay type: functional
[8] = Metabolic bioavailability in human liver microsomes at 0.1 uM pre-incubated with compound followed by NADPH addition and measured after 60 mins by LC-MS/MS analysis; assay type: ADME, microsome
Escherichia coli [9] = experiment: Antibacterial activity against extended-spectrum beta-lactamase producing Escherichia coli isolate 208687 after 18 hrs in presence of BPL by CLSI broth microdilution method; assay type: functional; conditions: isolate 208687, 18 h; method in brief: as §1
Escherichia coli [10] = experiment: Selectivity index, ratio of MIC for against extended-spectrum beta-lactamase producing Escherichia coli isolate 106342 to MIC for extended-spectrum beta-lactamase producing Escherichia coli isolate 106342 in presence of BPL; assay type: functional
Pseudomonas aeruginosa [11] = experiment: Antibacterial activity against IMP-4 producing Pseudomonas aeruginosa isolate 207272 after 18 hrs in presence of BPL by CLSI broth microdilution method; assay type: functional; conditions: isolate 207272, 18 h; method in brief: as §1
Escherichia coli [12] = experiment: Selectivity index, ratio of MIC for against Escherichia coli isolate 210737 to MIC for Escherichia coli isolate 210737 in presence of BPL; assay type: functional
Klebsiella pneumoniae [13] = experiment: Antibacterial activity against KPC-2 producing Klebsiella pneumoniae isolate 212423 after 18 hrs in presence of BPL by CLSI broth microdilution method; assay type: functional; conditions: isolate 212423, 18 h; method in brief: as §1
Klebsiella pneumoniae [14] = experiment: Antibacterial activity against KPC-2 producing Klebsiella pneumoniae isolate 209632 after 18 hrs in presence of BPL by CLSI broth microdilution method; assay type: functional; conditions: isolate 209632, 18 h; method in brief: as §1
Klebsiella pneumoniae [15] = experiment: Selectivity index, ratio of MIC for against KPC-2 producing Klebsiella pneumoniae isolate 212229 to MIC for against KPC-2 producing Klebsiella pneumoniae isolate 212229 in presence of BPL; assay type: functional
Klebsiella pneumoniae [16] = experiment: Antibacterial activity against KPC-2 producing Klebsiella pneumoniae isolate 212232 after 18 hrs in presence of BPL by CLSI broth microdilution method; assay type: functional; conditions: isolate 212232, 18 h; method in brief: as §1
Escherichia coli [17] = experiment: Antibacterial activity against Escherichia coli isolate 210737 after 18 hrs in presence of BPL by CLSI broth microdilution method; assay type: functional; conditions: isolate 210737, 18 h; method in brief: as §1
Klebsiella pneumoniae [18] = experiment: Selectivity index, ratio of MIC for against KPC-2 producing Klebsiella pneumoniae isolate 212232 to MIC for against KPC-2 producing Klebsiella pneumoniae isolate 212232 in presence of BPL; assay type: functional
Klebsiella pneumoniae [19] = experiment: Antibacterial activity against KPC-2 producing Klebsiella pneumoniae isolate 209632 after 18 hrs by CLSI broth microdilution method; assay type: functional; conditions: isolate 209632, 18 h
[20] = Elimination half life in human liver microsomes at 0.1 uM pre-incubated with compound followed by NADPH addition and measured after 60 mins by LC-MS/MS analysis; assay type: ADME, microsome; conditions: read-out: beta t1/2
Pseudomonas aeruginosa [21] = experiment: Antibacterial activity against IMP-4 producing Pseudomonas aeruginosa isolate 209321 after 18 hrs in presence of BPL by CLSI broth microdilution method; assay type: functional; conditions: isolate 209321, 18 h; method in brief: as §1
Escherichia coli [22] = experiment: Antibacterial activity against extended-spectrum beta-lactamase producing Escherichia coli isolate 106342 after 18 hrs by CLSI broth microdilution method; assay type: functional; conditions: isolate 106342, 18 h
Pseudomonas aeruginosa [23] = experiment: Antibacterial activity against IMP-4 producing Pseudomonas aeruginosa isolate 209471 after 18 hrs in presence of BPL by CLSI broth microdilution method; assay type: functional; conditions: isolate 209471, 18 h; method in brief: as §1
Klebsiella pneumoniae [24] = experiment: Antibacterial activity against KPC-2 producing Klebsiella pneumoniae isolate 212229 after 18 hrs by CLSI broth microdilution method; assay type: functional; conditions: isolate 212229, 18 h
Escherichia coli [25] = experiment: Antibacterial activity against extended-spectrum beta-lactamase producing Escherichia coli isolate 212648 after 18 hrs by CLSI broth microdilution method; assay type: functional; conditions: isolate 212648, 18 h
Klebsiella pneumoniae [26] = experiment: Antibacterial activity against KPC-2 producing Klebsiella pneumoniae isolate 212232 after 18 hrs by CLSI broth microdilution method; assay type: functional; conditions: isolate 212232, 18 h
Pseudomonas aeruginosa [27] = experiment: Antibacterial activity against IMP-4 producing Pseudomonas aeruginosa isolate 212886 after 18 hrs by CLSI broth microdilution method; assay type: functional; conditions: isolate 212886, 18 h
Escherichia coli [28] = experiment: Antibacterial activity against extended-spectrum beta-lactamase producing Escherichia coli isolate 209285 after 18 hrs in presence of BPL by CLSI broth microdilution method; assay type: functional; conditions: isolate 209285, 18 h; method in brief: as §1
Pseudomonas aeruginosa [29] = experiment: Selectivity index, ratio of MIC for against IMP-4 producing Pseudomonas aeruginosa isolate 212886 to MIC for against IMP-4 producing Pseudomonas aeruginosa isolate 212886 in presence of BPL; assay type: functional
Pseudomonas aeruginosa [30] = experiment: Selectivity index, ratio of MIC for against IMP-4 producing Pseudomonas aeruginosa isolate 209321 to MIC for against IMP-4 producing Pseudomonas aeruginosa isolate 209321 in presence of BPL; assay type: functional
Pseudomonas aeruginosa [31] = experiment: Antibacterial activity against IMP-4 producing Pseudomonas aeruginosa isolate 209321 after 18 hrs by CLSI broth microdilution method; assay type: functional; conditions: isolate 209321, 18 h
Klebsiella pneumoniae [32] = experiment: Selectivity index, ratio of MIC for against KPC-2 producing Klebsiella pneumoniae isolate 209735 to MIC for against KPC-2 producing Klebsiella pneumoniae isolate 209735 in presence of BPL; assay type: functional
Pseudomonas aeruginosa [33] = experiment: Selectivity index, ratio of MIC for against IMP-4 producing Pseudomonas aeruginosa isolate 207272 to MIC for against IMP-4 producing Pseudomonas aeruginosa isolate 207272 in presence of BPL; assay type: functional
Pseudomonas aeruginosa [34] = experiment: Antibacterial activity against IMP-4 producing Pseudomonas aeruginosa isolate 208247 after 18 hrs by CLSI broth microdilution method; assay type: functional; conditions: isolate 208247, 18 h
Escherichia coli [35] = experiment: Antibacterial activity against Escherichia coli isolate 210737 after 18 hrs by CLSI broth microdilution method; assay type: functional; conditions: isolate 210737, 18 h
Klebsiella pneumoniae [36] = experiment: Selectivity index, ratio of MIC for against KPC-2 producing Klebsiella pneumoniae isolate 209632 to MIC for against KPC-2 producing Klebsiella pneumoniae isolate 209632 in presence of BPL; assay type: functional

CC(C)C(O/N=C(\C(=O)N[C@@H]1C(=O)N(S(=O)(=O)O)[C@@H]1Cn1cc(COCc2cc(=O)c(O)cn2O)nn1)c1csc(N)n1)c1cc(=O)c(O)cn1O (some centres not stated)
half-life at 0.1 µM [1]: 1.29 h | MIC (Klebsiella pneumoniae [2]): 0.25 mg/L | MIC (Pseudomonas aeruginosa [3]): 1 mg/L | MIC (Klebsiella pneumoniae [4]): 2 mg/L (≈ 2.61 µM) | MIC (Pseudomonas aeruginosa [5]): 8 mg/L (≈ 10.4 µM) | MIC (Escherichia coli [6]): 8 mg/L | Selectivity Index (Escherichia coli [7]): 16 | Fh at 1 h, 0.1 µM [8]: 42.8% | MIC (Escherichia coli [9]): 1 mg/L | Selectivity Index (Escherichia coli [10]): 2 | MIC (Pseudomonas aeruginosa [11]): 2 mg/L | Selectivity Index (Escherichia coli [12]): 2 | MIC (Klebsiella pneumoniae [13]): 0.25 mg/L | MIC (Klebsiella pneumoniae [14]): 0.25 mg/L | Selectivity Index (Klebsiella pneumoniae [15]): 8 | MIC (Klebsiella pneumoniae [16]): 0.25 mg/L | MIC (Escherichia coli [17]): 8 mg/L | Selectivity Index (Klebsiella pneumoniae [18]): 8 | MIC (Klebsiella pneumoniae [19]): 2 mg/L (≈ 2.61 µM) | half-life at 0.1 µM [20]: 1.33 h | MIC (Pseudomonas aeruginosa [21]): 4 mg/L | MIC (Escherichia coli [22]): 16 mg/L (≈ 20.9 µM) | MIC (Pseudomonas aeruginosa [23]): 2 mg/L | MIC (Klebsiella pneumoniae [24]): 2 mg/L (≈ 2.61 µM) | MIC (Escherichia coli [25]): 16 mg/L (≈ 20.9 µM) | MIC (Klebsiella pneumoniae [26]): 2 mg/L (≈ 2.61 µM) | MIC (Pseudomonas aeruginosa [27]): 4 mg/L (≈ 5.22 µM) | MIC (Escherichia coli [28]): 8 mg/L | Selectivity Index (Pseudomonas aeruginosa [29]): 4 | Selectivity Index (Pseudomonas aeruginosa [30]): 2 | MIC (Pseudomonas aeruginosa [31]): 8 mg/L (≈ 10.4 µM) | Selectivity Index (Klebsiella pneumoniae [32]): 8 | Selectivity Index (Pseudomonas aeruginosa [33]): 8 | MIC (Pseudomonas aeruginosa [34]): 4 mg/L (≈ 5.22 µM) | MIC (Escherichia coli [35]): 16 mg/L (≈ 20.9 µM) | Selectivity Index (Klebsiella pneumoniae [36]): 8

CC(C)C(O/N=C(\C(=O)N[C@@H]1C(=O)N(S(=O)(=O)O)[C@@H]1CCl)c1csc(N)n1)c1cc(=O)c(O)cn1O (some centres not stated)
half-life at 0.1 µM [1]: 1.2 h | MIC (Klebsiella pneumoniae [2]): 0.25 mg/L | MIC (Pseudomonas aeruginosa [3]): 8 mg/L | MIC (Klebsiella pneumoniae [4]): 0.5 mg/L (≈ 0.885 µM) | MIC (Pseudomonas aeruginosa [5]): 8 mg/L (≈ 14.2 µM) | MIC (Escherichia coli [6]): 0.25 mg/L | Selectivity Index (Escherichia coli [7]): 2 | Fh at 1 h, 0.1 µM [8]: 63.9% | MIC (Escherichia coli [9]): 0.25 mg/L | Selectivity Index (Escherichia coli [10]): 4 | MIC (Pseudomonas aeruginosa [11]): 4 mg/L | Selectivity Index (Escherichia coli [12]): 4 | MIC (Klebsiella pneumoniae [13]): 0.5 mg/L | MIC (Klebsiella pneumoniae [14]): 4 mg/L | Selectivity Index (Klebsiella pneumoniae [15]): 2 | MIC (Klebsiella pneumoniae [16]): 0.5 mg/L | MIC (Escherichia coli [17]): 0.25 mg/L | Selectivity Index (Klebsiella pneumoniae [18]): 4 | MIC (Klebsiella pneumoniae [19]): 4 mg/L (≈ 7.08 µM) | half-life at 0.1 µM [20]: 3.15 h | MIC (Pseudomonas aeruginosa [21]): 8 mg/L | MIC (Escherichia coli [22]): 1 mg/L (≈ 1.77 µM) | MIC (Pseudomonas aeruginosa [23]): 4 mg/L | MIC (Klebsiella pneumoniae [24]): 0.5 mg/L (≈ 0.885 µM) | MIC (Escherichia coli [25]): 1 mg/L (≈ 1.77 µM) | MIC (Klebsiella pneumoniae [26]): 2 mg/L (≈ 3.54 µM) | MIC (Pseudomonas aeruginosa [27]): 8 mg/L (≈ 14.2 µM) | MIC (Escherichia coli [28]): 0.5 mg/L | Selectivity Index (Pseudomonas aeruginosa [29]): 1 | Selectivity Index (Pseudomonas aeruginosa [30]): 1 | MIC (Pseudomonas aeruginosa [31]): 8 mg/L (≈ 14.2 µM) | Selectivity Index (Klebsiella pneumoniae [32]): 4 | Selectivity Index (Pseudomonas aeruginosa [33]): 2 | MIC (Pseudomonas aeruginosa [34]): 8 mg/L (≈ 14.2 µM) | MIC (Escherichia coli [35]): 1 mg/L (≈ 1.77 µM) | Selectivity Index (Klebsiella pneumoniae [36]): 1
